Measurements: ChEMBL document CHEMBL1156778, “Synthesis and structure-activity studies of biphenyl analogues of the tuberculosis drug (6S)-2-nitro-6-{[4-(trifluoromethoxy)benzyl]oxy}-6,7-dihydro-5H-imidazo[2,1-b][1,3]oxazine (PA-824)” (J Med Chem, 2010)
Converted amounts (≈) assume the structure as drawn.

These molecules were tested on Vero (assay: Cytotoxicity against african green monkey Vero cells after 72 hrs by MTS assay). Details: Chlorocebus sabaeus.
Type: cell-based
Method in brief: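 VERO cells (CCL-81), 72 h exposure, tetrazolium dye read-out.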

Compound | IC50 [µM]
O=[N+]([O-])c1cn2c(n1)OC[C@@H](OCc1cccc(-c3cccc(OC(F)(F)F)c3)c1)C2 | > 125
O=[N+]([O-])c1cn2c(n1)OC[C@@H](OCc1cccc(-c3cccc(OCCCO)c3)c1)C2 | > 125
O=[N+]([O-])c1cn2c(n1)OC[C@@H](OCc1ccccc1-c1ccc3ccccc3c1)C2 | > 125
O=[N+]([O-])c1cn2c(n1)OC[C@@H](OCc1cccc(-c3cccc(C(F)(F)F)c3)c1)C2 | > 125
CSc1cccc(-c2cccc(CO[C@@H]3COc4nc([N+](=O)[O-])cn4C3)c2)c1 | > 125
Cc1cccc(C)c1-c1ccc(CO[C@@H]2COc3nc([N+](=O)[O-])cn3C2)cc1 | > 125
O=[N+]([O-])c1cn2c(n1)OC[C@@H](OCc1ccc(-c3ccc(CO)cc3)cc1)C2 | > 125
O=[N+]([O-])c1cn2c(n1)OC[C@@H](OCc1cccc(-c3ccc(OCCCO)cc3)c1)C2 | > 125
CSc1cccc(-c2ccccc2CO[C@@H]2COc3nc([N+](=O)[O-])cn3C2)c1 | > 125
CS(=O)(=O)c1ccc(-c2ccc(CO[C@@H]3COc4nc([N+](=O)[O-])cn4C3)cc2)cc1 | > 125
Nc1ccc(-c2ccc(CO[C@@H]3COc4nc([N+](=O)[O-])cn4C3)cc2)cc1 | > 125
COc1cc(-c2ccc(CO[C@@H]3COc4nc([N+](=O)[O-])cn4C3)cc2)ccc1F | > 125
O=[N+]([O-])c1cn2c(n1)OC[C@@H](OCc1ccc(-c3cccc(C(F)(F)F)c3)cc1)C2 | > 125
CSc1ccccc1-c1ccc(CO[C@@H]2COc3nc([N+](=O)[O-])cn3C2)cc1 | > 125
CC(C)c1cccc(-c2ccc(CO[C@@H]3COc4nc([N+](=O)[O-])cn4C3)cc2)c1 | > 125

Each molecule was assayed on Mycobacterium tuberculosis (assay: Antitubercular activity against Mycobacterium tuberculosis H37Rv in aerobic condition after 7 days by microplate alamar blue assay). Details: 168 h.
Type: functional
Method in brief: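 M. tuberculosis H37Rv, replicating culture; 8-day microplate assay with Alamar blue added on day 7 to read growth. […] Mean of at least two independent determinations ± SD.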

Compound | MIC [µM]
O=[N+]([O-])c1cn2c(n1)OC[C@@H](OCc1cccc(-c3cccc(OC(F)(F)F)c3)c1)C2 | 0.4 (≈ 0.174 µg/mL)
O=[N+]([O-])c1cn2c(n1)OC[C@@H](OCc1cccc(-c3cccc(OCCCO)c3)c1)C2 | 0.58 (≈ 0.247 µg/mL)
O=[N+]([O-])c1cn2c(n1)OC[C@@H](OCc1ccccc1-c1ccc3ccccc3c1)C2 | 1.6 (≈ 0.642 µg/mL)
O=[N+]([O-])c1cn2c(n1)OC[C@@H](OCc1cccc(-c3cccc(C(F)(F)F)c3)c1)C2 | 0.34 (≈ 0.143 µg/mL)
CSc1cccc(-c2cccc(CO[C@@H]3COc4nc([N+](=O)[O-])cn4C3)c2)c1 | 0.07 (≈ 0.0278 µg/mL)
Cc1cccc(C)c1-c1ccc(CO[C@@H]2COc3nc([N+](=O)[O-])cn3C2)cc1 | 0.39 (≈ 0.148 µg/mL)
O=[N+]([O-])c1cn2c(n1)OC[C@@H](OCc1ccc(-c3ccc(CO)cc3)cc1)C2 | 0.54 (≈ 0.206 µg/mL)
O=[N+]([O-])c1cn2c(n1)OC[C@@H](OCc1cccc(-c3ccc(OCCCO)cc3)c1)C2 | 0.36 (≈ 0.153 µg/mL)
CSc1cccc(-c2ccccc2CO[C@@H]2COc3nc([N+](=O)[O-])cn3C2)c1 | 0.81 (≈ 0.322 µg/mL)
CS(=O)(=O)c1ccc(-c2ccc(CO[C@@H]3COc4nc([N+](=O)[O-])cn4C3)cc2)cc1 | 0.67 (≈ 0.288 µg/mL)
Nc1ccc(-c2ccc(CO[C@@H]3COc4nc([N+](=O)[O-])cn4C3)cc2)cc1 | 0.49 (≈ 0.18 µg/mL)
COc1cc(-c2ccc(CO[C@@H]3COc4nc([N+](=O)[O-])cn4C3)cc2)ccc1F | 0.045 (≈ 0.018 µg/mL)
O=[N+]([O-])c1cn2c(n1)OC[C@@H](OCc1ccc(-c3cccc(C(F)(F)F)c3)cc1)C2 | 0.067 (≈ 0.0281 µg/mL)
CSc1ccccc1-c1ccc(CO[C@@H]2COc3nc([N+](=O)[O-])cn3C2)cc1 | 0.087 (≈ 0.0346 µg/mL)
CC(C)c1cccc(-c2ccc(CO[C@@H]3COc4nc([N+](=O)[O-])cn4C3)cc2)c1 | 0.14 (≈ 0.0551 µg/mL)

The molecules below were run on Mycobacterium tuberculosis (assay: Antitubercular activity against Mycobacterium tuberculosis H37Rv in anaerobic condition after 7 days by low oxygen recovery assay). Details: 168 h.
Type: functional

Compound | MIC [µM]
O=[N+]([O-])c1cn2c(n1)OC[C@@H](OCc1cccc(-c3cccc(OC(F)(F)F)c3)c1)C2 | 3.5 (≈ 1.52 µg/mL)
O=[N+]([O-])c1cn2c(n1)OC[C@@H](OCc1cccc(-c3cccc(OCCCO)c3)c1)C2 | 2.5 (≈ 1.06 µg/mL)
O=[N+]([O-])c1cn2c(n1)OC[C@@H](OCc1ccccc1-c1ccc3ccccc3c1)C2 | 3.1 (≈ 1.24 µg/mL)
O=[N+]([O-])c1cn2c(n1)OC[C@@H](OCc1cccc(-c3cccc(C(F)(F)F)c3)c1)C2 | 2.9 (≈ 1.22 µg/mL)
CSc1cccc(-c2cccc(CO[C@@H]3COc4nc([N+](=O)[O-])cn4C3)c2)c1 | 1.4 (≈ 0.556 µg/mL)
Cc1cccc(C)c1-c1ccc(CO[C@@H]2COc3nc([N+](=O)[O-])cn3C2)cc1 | 0.93 (≈ 0.353 µg/mL)
O=[N+]([O-])c1cn2c(n1)OC[C@@H](OCc1ccc(-c3ccc(CO)cc3)cc1)C2 | 3.7 (≈ 1.41 µg/mL)
O=[N+]([O-])c1cn2c(n1)OC[C@@H](OCc1cccc(-c3ccc(OCCCO)cc3)c1)C2 | 1.5 (≈ 0.638 µg/mL)
CSc1cccc(-c2ccccc2CO[C@@H]2COc3nc([N+](=O)[O-])cn3C2)c1 | 3.2 (≈ 1.27 µg/mL)
CS(=O)(=O)c1ccc(-c2ccc(CO[C@@H]3COc4nc([N+](=O)[O-])cn4C3)cc2)cc1 | 14 (≈ 6.01 µg/mL)
Nc1ccc(-c2ccc(CO[C@@H]3COc4nc([N+](=O)[O-])cn4C3)cc2)cc1 | 1.9 (≈ 0.696 µg/mL)
COc1cc(-c2ccc(CO[C@@H]3COc4nc([N+](=O)[O-])cn4C3)cc2)ccc1F | 1.5 (≈ 0.599 µg/mL)
O=[N+]([O-])c1cn2c(n1)OC[C@@H](OCc1ccc(-c3cccc(C(F)(F)F)c3)cc1)C2 | 1.3 (≈ 0.545 µg/mL)
CSc1ccccc1-c1ccc(CO[C@@H]2COc3nc([N+](=O)[O-])cn3C2)cc1 | 1.4 (≈ 0.556 µg/mL)
CC(C)c1cccc(-c2ccc(CO[C@@H]3COc4nc([N+](=O)[O-])cn4C3)cc2)c1 | 4.2 (≈ 1.65 µg/mL)
